The record followed here is ChEMBL document CHEMBL1148154, “New secondary metabolites from the marine endophytic fungus Apiospora montagnei” (J Nat Prod, 2004).

For one series, the system named is Microbotryum violaceum. As to the kind of experiment: Antifungal activity against Microbotryum violaceum at 50 ug/disk by agar diffusion assay. Format: functional, organism-based.
In a further series the test system is Escherichia coli. As to the kind of experiment: Antibacterial activity against Escherichia coli at 50 ug/disk by agar diffusion assay. The format is functional, organism-based. On the technique in general: Agar diffusion results depend on both activity and mobility in agar.
Series [1] relates to Aspergillus pseudoglaucus. As to the kind of experiment: Antifungal activity against Eurotium repens at 50 ug/disk by agar diffusion assay. Format: functional, organism-based.
For the next series, the system named is Priestia megaterium. Put plainly: Antibacterial activity against Bacillus megaterium at 50 ug/disk by agar diffusion assay. The format is functional, organism-based.
A further series deals with Mycotypha microspora. As to the kind of experiment: Antifungal activity against Mycotypha microspora at 50 ug/disk by agar diffusion assay. The format is functional, organism-based.
Another series relates to [Chlorella] fusca. Put plainly: Antialgal activity against 'Chlorella' fusca at 50 ug/disk by agar diffusion assay. Format: functional, organism-based. The settings on record: Scenedesmus fuscus.
The test system of another series is P388. As to the kind of experiment: Cytotoxicity against mouse P388 cells. To be noted: read-out: ED50 (the source's name). The format is functional.
In series [2] the test system is HepG2. Put plainly: Cytotoxicity against human HepG2 cells. The format is functional. The method, boiled down: (§1)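 Human tumour lines were HM02 (gastric adenocarcinoma), HepG2 (hepatocellular carcinoma) and MCF7 (breast adenocarcinoma), run following NCI standards. Read-outs were total growth inhibition (TGI) and LC50, defined as a 50% reduction of the initial cell number, in µg/mL. Single-level testing was done at 10 µg/mL.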

A further series concerns Artemia. Put plainly: Toxicity in brine shrimp. Format: organism-based. The settings on record: in vivo.
Series [3] is described as follows: Cytotoxicity against human HM02 cells. Format: functional. Put shortly:
as §1

The test system of series [4] is MCF7. As to the kind of experiment: Cytotoxicity against human MCF7 cells. The format is functional. Put shortly: as §1
Series [5] deals with MCF7. As to the kind of experiment: Cytotoxicity against human MCF7 cells at 10 ug/ml. The format is functional, cell-based. The method, boiled down:
as §1

The test system of a further series is HM02. As to the kind of experiment: Cytotoxicity against human HM02 cells at 10 ug/ml. Format: functional, cell-based. The method, boiled down: as §1
The subject of series [6] is HepG2. As to the kind of experiment: Cytotoxicity against human HepG2 cells at 10 ug/ml. The format is functional, cell-based. Put shortly:
as §1

Setting [7] is: read-out: LC50 (the source's name).

In general, GI50 refers to the concentration giving 50% growth inhibition. As a reminder, the TGI is the concentration at which net growth stops. Low values mean more potent growth arrest, high ones less potent growth arrest.

Values after ≈ are worked out from the molar mass of the structure shown. Active and inactive are the calls of the source.

Consider `C[C@@H]1C=C[C@@H]2C[C@H](CO)CC[C@H]2[C@@H]1C(=O)O`, for which the result (with Microbotryum violaceum; in the series on Escherichia coli; in [1]; with Priestia megaterium; in the series on Mycotypha microspora; in series [Chlorella] fusca) was inactive.

Consider `O=C1C(CO)=C[C@H](O)[C@H]2O[C@@H]12`, for which the EC50 in the series on P388 was determined as 0.2 µg/mL (≈ 1.28 µM). The GI50 is 0.75 µg/mL (≈ 4.8 µM) in the series on HepG2 [2], 0.7 µg/mL (≈ 4.48 µM) in series [3] and 0.8 µg/mL (≈ 5.12 µM) with MCF7 [4]. The results for the total growth inhibition concentration (TGI) (in the series with HepG2 [2]; in [3]; with MCF7 [4]) were 4.6 µg/mL (≈ 29.5 µM), 1 µg/mL (≈ 6.4 µM) and 1.5 µg/mL (≈ 9.61 µM), respectively. Also, the CC50 in the series on HepG2 [2] (setting [7]) is above 10 µg/mL; in [3] (setting [7]), above 10 µg/mL; in the series with MCF7 [4] (setting [7]) it was 3.6 µg/mL (≈ 23.1 µM). Further, the result (in the series with Microbotryum violaceum; with Escherichia coli; in series [1]; in the series with Priestia megaterium; in the series on Mycotypha microspora; in series [Chlorella] fusca) was inactive. For the same compound, the Activity result in the series on Artemia is “Toxic”.

On to `C=C(C(=O)O)C(CCCCC(C)O)C(=O)OC` (centres undefined), for which the outcome (in the series with Microbotryum violaceum; in the series on Escherichia coli; in series [1]; in the series with Priestia megaterium; with Mycotypha microspora; in series [Chlorella] fusca) was inactive.

Turning to `C=C(C(=O)O)C(CCCCCC)C(=O)O` (centres undefined), the outcome (with Microbotryum violaceum; in the series on Escherichia coli; in series [1]; with Priestia megaterium; in the series on Mycotypha microspora; in series [Chlorella] fusca) was inactive.

Regarding `C=C[C@@]1(C)C=C2C(=O)C(O)=C3[C@](C)(C(=O)O)CC[C@@H]4C[C@]34[C@]2(O)C(=O)C1`, the result (in the series with MCF7 [5]; with Microbotryum violaceum; with Escherichia coli; in the series on HM02; in [1]; in the series on HepG2 [6]) was inactive. Besides, the outcome (with Priestia megaterium; with Mycotypha microspora; in series [Chlorella] fusca) was inactive.
